The values below come from ChEMBL document CHEMBL1817627, “Synergy-directed fractionation of botanical medicines: a case study with goldenseal (Hydrastis canadensis)” (2011).

For assay [1], the target named is T1, Quinolone resistance protein NorA (Staphylococcus aureus) (UniProt P0A0J7).
T1 sequence (whole entry): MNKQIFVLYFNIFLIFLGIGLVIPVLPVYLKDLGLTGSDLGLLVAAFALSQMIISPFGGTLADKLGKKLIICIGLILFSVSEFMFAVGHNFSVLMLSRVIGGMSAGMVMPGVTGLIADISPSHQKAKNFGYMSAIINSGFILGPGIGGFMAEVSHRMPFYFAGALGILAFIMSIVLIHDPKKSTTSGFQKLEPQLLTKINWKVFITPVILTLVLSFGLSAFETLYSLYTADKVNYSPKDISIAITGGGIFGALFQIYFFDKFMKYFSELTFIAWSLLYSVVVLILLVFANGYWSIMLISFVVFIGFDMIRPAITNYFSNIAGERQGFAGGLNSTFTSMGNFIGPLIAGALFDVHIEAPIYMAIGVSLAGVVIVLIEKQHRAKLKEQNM
The assay is described as follows: Inhibition of wild type Staphylococcus aureus NCTC8325-4 NorA assessed as time taken to inhibit ethidium bromide efflux by measuring fluorescence at 100 uM relative to control. Put shortly:
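Cells grown in Mueller-Hinton broth to OD600 0.74, then loaded with ethidium bromide (25 μM) plus CCCP (100 μM) for 20 min at 20 °C with shaking. Diluted to OD600 0.40, pelleted and held on ice. Resuspended in fresh broth with 10% DMSO final and treatment at 100 μM final; CCCP is the control. Fluorescence (ex 530, em 600 nm) read every second for 300 s. Two-factor ANOVA versus vehicle at t = 300 s.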

In assay [2] the test system is Staphylococcus aureus. The experiment in a line: Inhibition of Staphylococcus aureus K1758 NorA mutant assessed as inhibition of ethidium bromide efflux by measuring increase in fluorescence at 100 uM after 300 secs.
For assay [3], the system named is Staphylococcus aureus. The experiment in a line: Antimicrobial activity against NorA efflux pump overexpressing Staphylococcus aureus K2378. The format is functional. The essentials: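 S. aureus K2378 (norA overexpressing); single colony grown to log phase in Mueller-Hinton broth, adjusted by OD600 to 1.0×10^5 CFU/mL final; broth microdilution per CLSI in broth with 2% DMSO; triplicate wells plus bacteria-free background wells; OD600 read after 20 hrs at 37 °C; MIC = concentration with no significant difference (ANOVA) from vehicle control.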

The subject of assay [4] is Staphylococcus aureus. The assay is described as follows: Antimicrobial activity against wild-type Staphylococcus aureus NCTC8325-4. The format is functional. The essentials: (§1)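 Broth microdilution MIC per CLSI guidelines. Single-colony S. aureus inoculum grown to log phase in Mueller-Hinton broth, adjusted by OD600 to 1.0×10^5 CFU/mL final. Medium contains 2% DMSO (vehicle, negative control); reserpine is the positive control. Triplicate wells, with bacteria-free wells for background subtraction. OD600 read after 20 hrs at 37 °C.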

In assay [5] the test system is Staphylococcus aureus. The assay is described as follows: Antimicrobial activity against Staphylococcus aureus. The format is functional. The essentials:
as §1

Activity calls are given as the source filed them.

For `COc1c(C)c(O)c2c(=O)cc(-c3ccc(O)cc3)oc2c1C`, the TIME in assay [1] turned out to be 0.0833 h. The inhibition result in the assay with Staphylococcus aureus [2] is “inactive”.

Consider `COc1cc(O)c2c(=O)cc(-c3ccc(O)cc3)oc2c1C`, for which the TIME in assay [1] is 0.0833 h. Further, the inhibition entry in the assay with Staphylococcus aureus [2] was “inactive”.

As for `N#CC(C#N)=NNc1cccc(Cl)c1`, the TIME in assay [1] is 0.0833 h. Besides, the inhibition result in the assay with Staphylococcus aureus [2] was “inactive”.

The term MIC denotes the smallest concentration in the dilution series that meets the test's criterion for growth inhibition. For the compound `COc1cc2oc(-c3ccc(O)cc3)cc(=O)c2c(O)c1C` [8-DEMETHYLSIDEROXYLIN], the MIC against Staphylococcus aureus [3] was above 300 µg/mL. For the same compound, in assay [1], the TIME amounted to 0.0833 h. The inhibition entry in the assay on Staphylococcus aureus [2] was “inactive”.

As to `COc1ccc2cc3[n+](cc2c1OC)CCc1cc2c(cc1-3)OCO2` [BERBERINE], the MIC against Staphylococcus aureus [3] was 300 µg/mL; with Staphylococcus aureus [4], 150 µg/mL; in the assay on Staphylococcus aureus [5], 150 µg/mL.
